The record followed here is ChEMBL document CHEMBL1149140, “Orally bioavailable competitive CCR5 antagonists” (J Med Chem, 2004).

In data set [1] the target is T1, C-C chemokine receptor type 5 (Homo sapiens, UniProt P51681). The experiment in a line: Rises in intracellular [Ca2+] levels by using [Ca2+] sensitive Fluo4 dye in C-C chemokine receptor type 5-transfected CHO cells. It is filed as functional, cell-based. The procedure, abridged:
(§1)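 CCR5-transfected CHO cells were loaded with 4 µM Fluo4 for 1 h at 37 °C (HBSS, 20 mM HEPES pH 7.4, 0.1% BSA, 2.5 mM probenecid), then washed. Compound preincubated 2 h at room temperature. Baseline read 20 s on FLIPR, then MIP-1α added (final 10 nM) and recorded 3 min. IC50 from concentration-dependent reduction of Fmax−Fmin.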

The target of data set [2] is T1, C-C chemokine receptor type 5. The experiment in a line: Antagonistic activity against human C-C chemokine receptor type 5. It is filed as functional. The procedure, abridged: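 SPA radioligand binding using membranes from CHO cells transfected with human or cynomolgus CCR5. Buffer was 50 mM HEPES, 6 mM CaCl2, 12 mM MgCl2, 100 mM NaCl and 0.5% BSA. Incubated 2 h shaking at room temperature. Nonspecific binding defined with 100 nM unlabeled MIP-1α. IC50 reported.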

Data set [3] in a line: (§2) Compound was evaluated for rises in intracellular [Ca2+] levels pre-incubation at 2.5 min in [Ca2+] Mobilization Assay. It is filed as functional, cell-based. In short, it runs like this:
(§3)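 Fluo4-loaded CCR5-transfected CHO cells on FLIPR. Baseline read 20 s, then compound added and monitored 2.5 min, then MIP-1α agonist (final 10 nM) added and fluorescence recorded 3 min. IC50 from inhibition of the MIP-1α-induced fluorescence rise.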

The nature of data set [4]: Compound was evaluated for rises in intracellular [Ca2+] levels pre-incubation at 2 hr in [Ca2+] Mobilization Assay. It is filed as functional, cell-based. The procedure, abridged:
as §1

Data set [5] in a line: Mean residence time in rats. It is filed as ADME, organism-based. To be noted: rat, in vivo.
Data set [6] in a line: Oral bioavailability in rat. It is filed as ADME, organism-based. As to conditions: in vivo.
The nature of data set [7]: Oral bioavailability. As to conditions: eutheria, in vivo. It is filed as ADME, organism-based.
Data set [8] is described as follows: Tmax in rats. It is filed as ADME, organism-based. To be noted: rat, in vivo.
The test system of data set [9] is Rattus norvegicus. Put plainly: AUC in rats at a dose of […] mg/kg. As to conditions: in vivo, 1 mg/kg. It is filed as ADME, organism-based, Plasma.
Data set [10] in a line: Cmax in monkeys at a dose of […] mg/kg. It is filed as ADME, organism-based. To be noted: simiiformes, in vivo, 1 mg/kg.
The nature of data set [11]: Cmax in rats at a dose of […] mg/kg. To be noted: rat, in vivo, 1 mg/kg. It is filed as ADME, organism-based.
Data set [12] can be described thus: Tmax in monkeys. It is filed as ADME. To be noted: simiiformes, in vivo.
Data set [13] can be described thus: Mean residence time in monkeys. It is filed as ADME, organism-based. As to conditions: simiiformes, in vivo.
Data set [14] is described as follows: AUC in monkeys at a dose of […] mg/kg. It is filed as ADME, organism-based, Plasma. To be noted: simiiformes, in vivo, 1 mg/kg.
Data set [15] in a line: Mean residence time was determined. It is filed as ADME, organism-based. As to conditions: in vivo.
Data set [16] in a line: Mean residence time in rat. It is filed as ADME, organism-based. To be noted: in vivo.
Data set [17] can be described thus: Compound was evaluated for rises in intracellular [Ca2+] levels by using [Ca2+] sensitive Fluo4 dye in CCR5-transfected CHO cells. It is filed as functional, cell-based. In short, it runs like this: as §1
For data set [18], the species on record is Homo sapiens. The data set is described as §2. It is filed as functional, organism-based. In short, it runs like this: as §3
For data set [19], the target named is CCR5 (Macaca fascicularis). The experiment in a line: Antagonistic activity against cynomolgus monkey C-C chemokine receptor type 5.

T1 sequence (P51681 whole entry): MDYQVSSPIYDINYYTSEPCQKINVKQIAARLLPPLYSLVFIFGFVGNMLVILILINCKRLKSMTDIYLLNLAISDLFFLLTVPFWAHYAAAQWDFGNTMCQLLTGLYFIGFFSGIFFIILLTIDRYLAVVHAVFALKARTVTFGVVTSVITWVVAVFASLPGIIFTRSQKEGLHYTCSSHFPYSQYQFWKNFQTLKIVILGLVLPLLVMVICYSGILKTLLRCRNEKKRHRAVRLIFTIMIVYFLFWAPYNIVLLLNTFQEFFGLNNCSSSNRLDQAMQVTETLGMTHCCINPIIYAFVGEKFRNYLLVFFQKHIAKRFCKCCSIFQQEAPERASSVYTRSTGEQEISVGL

For `Cc1cccc(C)c1C(=O)N1CCC(C)(N2CCC(Nc3ccc(C(F)(F)F)cc3)CC2)CC1`, the IC50 came to 27.3 nM in [1] and 0.8 nM in data set [2].
`CN(C)C(=O)c1ccccc1C(=O)N1CCC(C)(N2CCC(N(c3ccccc3)c3ccccc3)CC2)CC1` registered an IC50 in data set [2] of more than 100 nM.
For `Cc1cc[n+]([O-])c(C)c1C(=O)N1CCC(C)(N2CCC(N(c3ccccc3)c3ccccc3)CC2)CC1`, the IC50 is 33 nM in data set [3], 16 nM in [4], 16 nM in [1] and 3.3 nM in data set [2].
Regarding `Cc1cccc(C)c1C(=O)N1CCC(C)(N2CCC(N(c3ccccc3)c3ccccc3)CC2)CC1`, the IC50 in data set [3] was determined as 250 nM. This molecule also gave an MRT in [5] of 6.9 h. Besides, the values for the bioavailability in data set [6] and in data set [7] were 62% and 0%, respectively. The Tmax in [8] is 0.5 h. The same molecule yielded an AUG in data set [9] of 664 ng·h/mL. The molecule further registered a Cmax in [10] of 81 ng/mL.
In turn, `COc1cc(CN(c2ccccc2)C2CCN(C3(C)CCN(C(=O)c4c(C)cc[n+]([O-])c4C)CC3)CC2)cc(OC)c1OC` had a 50% inhibitory concentration (IC50) in [2] of more than 1000 nM.
Molecule `Cc1cccc(C)c1C(=O)N1CCC(C)(N2CCC(N(Cc3ccccc3)Cc3ccccc3)CC2)CC1` returned an IC50 in data set [2] of 75 nM.
As to `Cc1cc[n+]([O-])c(C)c1C(=O)N1CCC(N2CCC(N(c3ccccc3)c3ccccc3)CC2)CC1`, the IC50 in data set [1] is 127 nM; in data set [2], 9 nM.
Regarding `Cc1cccc(C)c1C(=O)N1CCC(C)(N2CCC(N(Cc3ccccc3)c3ccc(Br)cc3)CC2)CC1`, the IC50 in data set [3] was 1450 nM; in [4] it was 28 nM; in data set [1], 15.6 nM; in data set [2], 2.3 nM.
As for `Cc1ccccc1C(=O)N1CCC(C)(N2CCC(N(c3ccccc3)c3ccccc3)CC2)CC1`, the IC50 is 67 nM in data set [1] and 7.8 nM in data set [2].
For the molecule `Cc1cc[n+]([O-])c(C)c1C(=O)N1CCC(C)(N2CCC(N(Cc3ccccc3C#N)c3ccccc3)CC2)CC1`, the IC50 in data set [1] was more than 3000 nM; in data set [2] it was 80 nM.
Regarding `Cc1cc(C)c(S(=O)(=O)N2CCC(C)(N3CCC(N(c4ccccc4)c4ccccc4)CC3)CC2)c(C)c1`, in [2], half-maximal inhibition (IC50) was put at 41 nM.
For the molecule `Cc1cccc(C)c1C(=O)N1CCC(C)(N2CCC(N(Cc3ccccc3)c3ccccc3)CC2)CC1`, inhibition in data set [3] was half-maximal at 200 nM (IC50). The Cmax amounted to 90 ng/mL in data set [11] and 7 ng/mL in data set [10]. Further, the Tmax in data set [12] amounted to 0.5 h. The bioavailability in data set [6] was 85%; in data set [7], 4%. Moreover, the MRT in data set [13] was determined as 4.1 h; in data set [15], 8.9 h. For the same molecule, the AUG in data set [9] was 569 ng·h/mL; in data set [14], 33 ng·h/mL.
In the case of `Cc1cccc(C)c1C(=O)N1CCC(C)(N2CCC(Nc3ccc4ccn(C)c4c3)CC2)CC1`, the IC50 was 1680 nM in [1] and 91 nM in data set [2].
`CC1(N2CCC(N(c3ccccc3)c3ccccc3)CC2)CCN(C(=O)c2cccc3ccccc23)CC1`: the IC50 was 610 nM in data set [3], 29 nM in data set [4] and 29.4 nM in [17]. The bioavailability in data set [6] came to 100%. Besides, in data set [16], the mean residence time MRT stood at 14.4 h. The molecule further had an AUG in data set [9] of 518 ng·h/mL. Further, the peak level in data set [10] (Cmax) was 70 ng/mL.
In the case of `Cc1cccc(C)c1C(=O)N1CCC(C)(N2CCC(Nc3ccc(-c4ccccc4)cc3)CC2)CC1`, the IC50 in data set [2] came out at 460 nM.
`CC1(N2CCC(N(c3ccccc3)c3ccccc3)CC2)CCN(C(=O)c2c[nH]c3ccccc23)CC1`: the results for the IC50 in [1] and in data set [2] were 283 nM and 48 nM, respectively.
In the case of `Cc1ccnc(C)c1C(=O)N1CCC(C)(N2CCC(N(c3ccccc3)c3ccccc3)CC2)CC1`, it took 114 nM to reach half-maximal inhibition in data set [3] (IC50).
`Cc1cccc(C)c1C(=O)N1CCC(C)(N2CCC(Nc3ccccc3)CC2)CC1`: in [2], half-maximal inhibition (IC50) was put at 100 nM.
For `Cc1cccc(C)c1C(=O)N1CCC(C)(N2CCC(NCc3ccccc3)CC2)CC1`, the IC50 in data set [1] and in data set [2] was more than 1000 nM in each case.
On to `Cc1nc(-c2ccccc2)nc(C)c1C(=O)N1CCC(C)(N2CCC(N(c3ccccc3)c3ccccc3)CC2)CC1`, for which the bioavailability amounted to 86% in data set [6] and 0% in data set [7]. This molecule also registered an AUG in data set [14] of 115 ng/mL/h. In [10], the peak level (Cmax) was 12 ng/mL.
Consider `Cc1ncnc(C)c1C(=O)N1CCC(C)(N2CCC(N(c3ccccc3)c3ccccc3)CC2)CC1`, for which the IC50 in data set [4] stood at 8 nM; in data set [18] it was 28 nM.
Regarding `Cc1cccc(C)c1C(=O)N1CCC(C)(N2CCC(Nc3cccc4ccn(C)c34)CC2)CC1`, the figures for the IC50 in data set [1] and in data set [2] were 2170 nM and 102 nM, respectively.
Turning to `Cc1nc(-c2ccncc2)nc(C)c1C(=O)N1CCC(C)(N2CCC(N(c3ccccc3)c3ccccc3)CC2)CC1`, the IC50 was 125 nM in [3]; 24.6 nM in data set [4]; 30 nM in [1]; 2.8 nM in [2]; 7.9 nM in data set [19]. Moreover, the Cmax in [11] is 73 ng/mL. The molecule further displayed a bioavailability in data set [7] of 57%. Besides, the Tmax in data set [8] stood at 0.5 h. The molecule also registered an AUG in data set [9] of 513 ng·h/mL. In data set [15], this molecule registered an MRT of 5.8 h.
`Cc1nc[n+]([O-])c(C)c1C(=O)N1CCC(C)(N2CCC(N(c3ccccc3)c3ccccc3)CC2)CC1`: the Cmax in data set [11] and in data set [10] was 91 ng/mL each time. Also, the bioavailability in data set [6] was found to be 94%; in [7] it was 58%. Moreover, the MRT in data set [13] is 5.1 h; in data set [15] it was 6 h. Further, the AUG in [9] worked out at 1030 ng·h/mL; in data set [14], 1550 ng·h/mL.
Consider `CC1(N2CCC(N(c3ccccc3)c3ccccc3)CC2)CCN(C(=O)C2CCCCC2)CC1`, for which the values for the IC50 in data set [1] and in data set [2] were 580 nM and 408 nM, respectively.
The molecule `COc1cccc(OC)c1C(=O)N1CCC(C)(N2CCC(N(c3ccccc3)c3ccccc3)CC2)CC1` registered an IC50 in data set [2] of 42 nM.
